Experimental data of several laboratories.
EGFR del746-750: Epidermal growth factor receptor (EGFR, Homo sapiens, UniProt P00533, del746-750)
EGFR: Epidermal growth factor receptor (EGFR, Homo sapiens, UniProt P00533)
EGFR L858R: Epidermal growth factor receptor (EGFR, Homo sapiens, UniProt P00533, L858R)
EGFR G719C: Epidermal growth factor receptor (EGFR, Homo sapiens, UniProt P00533, G719C)
EGFR L861Q: Epidermal growth factor receptor (EGFR, Homo sapiens, UniProt P00533, L861Q)

| Structure (SMILES) | target | observed | action | technique | tested at | quantity | value |
| --- | --- | --- | --- | --- | --- | --- | --- |
| C[C@H]1CC[C@H](n2c3cnccc3c3cnc(Nc4ccc5c(n4)CCN(C(=O)CO)C5)nc32)CC1 | EGFR del746-750 | cell-free assay | – | – | 1 µM | remaining signal | 84% |
| COc1c(Cl)cccc1Nc1c(-c2ccncc2OC[C@@H]2COCCO2)[nH]c2c1C(=O)NCC2 | EGFR | enzyme activity | inhibitor | radiometric | 1 µM | inhibition | > 80% |
| CN1CCN(C(=O)c2ccc(NC(=O)Nc3ccc(N(C)c4ccnc(Nc5ccc(CS(C)(=O)=O)cc5)n4)cc3)cc2)CC1 | EGFR L858R | binding | – | – | 1 µM | remaining binding | 92% |
| CO[C@@H]1[C@H](N(C)C(=O)c2ccccc2)C[C@H]2O[C@]1(C)n1c3ccccc3c3c4c(c5c6ccccc6n2c5c31)C(=O)NC4 | Epidermal growth factor receptor (EGFR, Homo sapiens, UniProt P00533, A750P/del747-749) | enzyme activity | inhibitor | – | 1 µM | inhibition | 74% |
| CS(=O)(=O)c1ccccc1Nc1nc(Nc2ccnc(CO)c2)ncc1Cl | EGFR | enzyme activity | inhibitor | radiometric | 1 µM | remaining activity | 94.8% |
| CC#CC(=O)N1CCC[C@H]1c1nc(-c2ccc(C(=O)Nc3ccccn3)cc2)c2c(N)nccn12 | EGFR del746-750 | enzyme activity | inhibitor | – | 1 µM | inhibition | 0% |
| Cc1ccc(NC(=O)c2ccnc(C(F)(F)F)c2)cc1-c1cc(OCCO)nc(N2CCOCC2)c1 | EGFR G719C | binding | – | – | 1 µM | remaining binding | 97% |
| CCCCC(=O)Nc1ccc(-c2ccc3ncn(CCC)c(=O)c3c2)cn1 | EGFR L861Q | binding | – | competition with immobilised ligand | 0.5 µM | remaining binding | 100% |
| N#Cc1ccc(NC(=O)Nc2ccccc2)cc1 | EGFR | cell-free assay | – | competition with immobilised ligand | 25 µM | remaining binding | 87% |
| COc1ccc2oc(-c3ccc4nc(N)oc4c3)c/c(=N\c3ccccc3NC(=O)CCN)c2c1 | EGFR | binding | – | – | 1 µM | remaining binding | 97% |
| C=CC(=O)N1CCC([C@@H]2CCNc3c(C(N)=O)c(-c4ccc(Oc5ccccc5)cc4)nn32)CC1 | EGFR del746-750 | cell-free assay | – | – | 1 µM | inhibition | 21% |
| C#Cc1cnc(Nc2ccnc(CO)c2)nc1Nc1ccccc1S(C)(=O)=NC#N (stereo not drawn) | EGFR L858R | cell-free assay | – | – | 1 µM | remaining signal | 63% |
| COc1ccc2[nH]c3c4[nH]c5ccc(OC)cc5c4c4c(c3c2c1)C(=O)NC4=O | EGFR L861Q | binding | – | – | 1 µM | remaining binding | 71% |
| C#Cc1cnc(Nc2ccc(CO)cc2)nc1Nc1ccccc1C(=O)NC | EGFR | enzyme activity | inhibitor | radiometric | 1 µM | remaining activity | 10.1% |
| C1=C/COCc2cc(ccc2OCCN2CCCC2)Nc2nccc(n2)-c2cccc(c2)COC/1 | EGFR G719C | binding | – | – | 0.1 µM | remaining binding | 75% |
